# PG9 Ab binder: binders of HIV-1 gp120 antibody PG9, primary screen, biochemical, TR-FRET; HIV-1 gp120 / PG9 antibody interaction; TR-FRET gp120-PG9 antibody binding; inhibition, % at 6.7 µM; 360,000 compounds, 0.43% hits; AID 624416, 2012; in the data active = inhibition above about 8.5%
# NR2E3 ag-1: inhibitors of NR2E3-RetCOR corepressor binding, primary screen, NR2E3 agonist project, biochemical, TR-FRET, GST-NR2E3, biotin-RetCOR; 1536-well; inhibition of corepressor binding, % at 4.78 µM; 320,000 compounds, 0.12% hits;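 active = percent inhibition above the cutoff of mean plus 3 SD of all tested compounds, set per screening campaign, cut at about 20% in these data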;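 also: 0% = DMSO wells and 100% = biotin wells as full block of FRET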
#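 Format: 1536-well format; test system: GST-NR2E3 and biotin-RetCOR proteins; read-out basis: percent inhibition of TR-FRET ratio; timing: 5 h incubation at 4 °C; detection: time-resolved FRET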
# MT1-MMP act inh: blockers of MT1-MMP proenzyme processing, primary screen, HT1080 RFP-PRO-GFP cells, GFP/RFP fluorescence | Matrix metalloproteinase-14 (Homo sapiens), P50281 | GFP/RFP ratio change, % at 20 µM | AID 651647, 2012 | 360,000 compounds, 0.061% hits | GFP/RFP ratio fluorescence, overnight; percent of plate control window, DMSO zero;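 active = GFP/RFP ratio change of at least 30% with cell ATP level not reduced by more than half and red fluorescence within 50% of control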
#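 Read-out: GFP/RFP fluorescence ratio; Test system: RFP-PRO-GFP reporter HT1080 cells; Compound dosing: single-point 20 µM compound, 1% DMSO; Times: overnight compound exposure at 37 °C.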
# Rev-erbA mod: modulators of Rev-erb alpha DNA binding, primary screen, biochemical, FITC-DNA, fluorescence polarization, uHTS; Nuclear receptor subfamily 1 group D member 1 (Homo sapiens), P20393; 370,000 compounds, 0.79% hits; activity, % at 10 µM; AID 1259318, 2017; Rev-erbα–FITC-DNA binding, 90 min;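 active = activity above about 14%, limit read from the data; passing the limit was not always enough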;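 also: 0% = DMSO wells with 35 nM protein and 100% = DMSO wells with 750 nM protein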
# Target sequence (P20393 whole entry, looked up): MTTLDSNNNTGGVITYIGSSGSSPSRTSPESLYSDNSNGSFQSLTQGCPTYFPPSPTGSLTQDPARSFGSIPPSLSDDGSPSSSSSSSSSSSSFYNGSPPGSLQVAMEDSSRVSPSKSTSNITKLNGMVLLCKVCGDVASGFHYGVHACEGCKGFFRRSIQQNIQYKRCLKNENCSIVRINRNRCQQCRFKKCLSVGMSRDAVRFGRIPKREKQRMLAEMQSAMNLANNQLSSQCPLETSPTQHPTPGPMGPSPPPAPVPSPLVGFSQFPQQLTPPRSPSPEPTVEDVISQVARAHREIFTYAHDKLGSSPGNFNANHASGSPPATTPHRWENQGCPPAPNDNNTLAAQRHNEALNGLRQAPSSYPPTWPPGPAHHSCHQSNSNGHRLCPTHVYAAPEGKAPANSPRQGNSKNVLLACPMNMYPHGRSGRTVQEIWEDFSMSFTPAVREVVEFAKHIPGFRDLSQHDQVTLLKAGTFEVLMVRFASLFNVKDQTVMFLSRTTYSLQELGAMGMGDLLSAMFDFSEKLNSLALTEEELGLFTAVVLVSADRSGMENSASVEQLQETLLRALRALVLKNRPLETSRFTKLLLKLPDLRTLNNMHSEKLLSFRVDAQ
# NR2E3 ag-2: NR2E3 agonists in two-hybrid cells, primary screen, cell-based, luminescence, CHO-S, Gal4-NCOR/VP16-NR2E3; Photoreceptor-specific nuclear receptor (Homo sapiens), Q9Y5X4; luciferase; inhibition of corepressor binding, % at 3.98 µM; 360,000 compounds, 0.35% hits; AID 602229, 2012;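 active = inhibition above the mean of all tested compounds plus 3 SD, cut at about 70% in these data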;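 also: 0% = DMSO with NR2E3 transfected cells and 100% = cells lacking NR2E3 construct; higher means lower luciferase signal from less NR2E3 corepressor binding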
# SKN-1 block: suppressors of acrylamide-induced Pgst-4::GFP reporter in worms, primary screen, SKN-1 inhibitor project, whole organism, uHTS, GFP/RFP fluorescence ratio, strain VP596; C. elegans VP596 Pgst-4::GFP/RFP ratio, 24 h; inhibition, % at 21.8 µM; 360,000 compounds, 0.49% hits; AID 624304, 2012;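 active = interference check ratio from 0.5 to 1.5 plus GFP to RFP signal ratio inhibition reaching or exceeding a fixed threshold, cut at about 30% in these data, passing the limit was not always enough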
# PG9 bind confirm: binders of anti-gp120 antibody PG9, confirmation, biochemical, TR-FRET; 1,500 compounds, 90% hits; inhibition, % at 6.7 µM; shares compounds with PG9 Ab binder; AID 651571, 2012; TR-FRET PG9 antibody binding; in the data active = inhibition above about 9%
# PGV04 counter: binders of control antibody PGV04, counter-screen for PG9 antibody binder project, biochemical, TR-FRET, distinct HIV envelope site. shares compounds with PG9 Ab binder. TR-FRET PGV04 antibody-gp120 binding. inhibition, % at 6.7 µM. 1,500 compounds, 95% hits; in the data active = inhibition above about 9.5%
# The depositor's hits bear a star; · = not tested or not shown. Rows were chosen to be rich in hits. Some 1.9% of all compounds tested hit in one or more screens of this group.
SMILES,PG9 Ab binder,NR2E3 ag-1,MT1-MMP act inh,Rev-erbA mod,NR2E3 ag-2,SKN-1 block,PG9 bind confirm,PGV04 counter
COc1ccc2c(C=O)c[nH]c2c1,0,-3,-2,-1,11,7,·,·
COc1ccc(N2C(=O)c3n[nH]c(C(C)C)c3C2c2ccc(F)cc2)cc1 (stereo unspecified),-1,·,·,2,·,·,·,·
CCc1cc2c(SCC(=O)Nc3cc(C)on3)ncnc2s1,22*,0,-4,12,-37,1,32*,48*
O=C(NCc1cccnc1)c1ccc(Cn2c(=S)[nH]c3ccc(Br)cc3c2=O)cc1,10*,3,-1,9,4,7,13*,13*
Cc1ccc(Cc2c(-c3cccc(Br)c3)nc3c4ccccc4ccn23)cc1,-3,·,·,3,·,·,·,·
Cn1cc(CNC(=O)c2cc(-c3ccc(Br)cc3)nc3ccccc23)cn1,-1,5,5,1,-12,8,·,·
Cc1cc(SCC(=O)NC2(C#N)CCCCC2)nc2c(C)cccc12,23*,1,-7,-2,-10,10,31*,37*
Cc1cccc(CCNS(=O)(=O)c2ccc3c(c2)oc(=O)n3C)c1,18*,0,-8,7,11,-1,5,7
O=C(Nc1cc(Cl)ccc1F)C1CCCN(c2nnc(-n3cccc3)s2)C1 (stereo unspecified),·,·,·,-5,·,·,·,·
COC(=O)N1C[C@H](Oc2cccc3ccccc23)[C@H]2C[C@@H]1c1ccccc1O2,-1,·,·,1,·,·,·,·
Cc1cc(C)cc(-c2nnc(SCC(=O)Nc3cc(C)on3)o2)c1,14*,·,3,3,16,18,22*,34*
COc1ccc(C2CCCN2C(=O)Nc2ccccc2)cc1OC (stereo unspecified),13*,3,1,0,-28,-1,5,7
C=CCSc1nc(N)c(C(=O)Nc2ccccc2)cc1C#N,4,4,2,10,-8,-4,·,·
Cc1ccc(NC(=O)C2CCN(c3ncnc4sc(C)c(C)c34)CC2)cc1S(=O)(=O)N(C)C,0,-3,-10,1,-1,7,·,·
C=CCn1c(SCC(N)=O)nnc1-c1ccc(C)cc1,·,·,·,-3,·,·,·,·
CCn1c(/C=C/c2c[nH]c3ccccc23)nc2ccccc2c1=O,-1,1,0,1,-105,-4,·,·
O=C1N[C@@H](Cc2ccccc2)COC(=O)[C@H](Cc2ccc(F)cc2)C/C=C\C[C@H]1CC(=O)N(CCO)Cc1ccccc1,1,·,-5,-4,-23,3,·,·
Cc1cc(C)c2nc(NC(=O)c3ccco3)sc2c1,-1,1,-1,2,-138,-1,·,·
Cc1cccc(OCC(=O)O/N=C(\N)c2ccncc2)c1,0,2,2,2,-44,11,·,·
CC12CCC3c4ccc(OCCCO)c([N+](=O)[O-])c4CCC3C1CCC2=O (stereo unspecified),-1,·,·,3,·,·,·,·
COc1ccccc1CCNC(=O)c1cc(-c2ccccn2)nc2ccccc12,27*,·,0,12,-8,11,22*,32*
CC(=O)c1ccc(NC(=O)CSc2ccc(-c3ccc4c(c3)OCO4)nn2)cc1,10*,-30,2,14,-8,7,15*,29*
CC(=O)c1cc(-c2ccccc2)n(CC(=O)NCc2cccs2)c1C,12*,-3,-1,14,5,-3,14*,22*
CSc1cc(-c2ccc(Cl)cc2)c(C(=O)NN)s1,1,0,21,7,0,-13,·,·
Cc1cccc(CC2S/C(=N/c3cccc(C)n3)NC2=O)c1 (stereo unspecified),13*,-3,4,16,16,14,18*,24*
SMILES,PG9 Ab binder,NR2E3 ag-1,MT1-MMP act inh,Rev-erbA mod,NR2E3 ag-2,SKN-1 block,PG9 bind confirm,PGV04 counter
OC[C@@H](O)[C@H](O[C@@H]1O[C@H](CO)[C@H](O)[C@H](O)[C@H]1O)[C@H](O)[C@@H](O)CO,·,·,·,-4,·,·,·,·
COC(=O)c1c(NC(=S)Nc2ccc(C(=O)N3CCOCC3)cc2)sc2c1CCC2,10*,0,-6,5,21,0,5,6
Cc1ccc(CN2CCCCC(NC(=O)Nc3cccc(F)c3)C2=O)cc1 (stereo unspecified),·,·,·,-1,·,·,·,·
O=C(Nc1c(Br)cc2c(c1Br)Cc1ccccc1-2)C(Cl)Cl,28*,·,-7,14,-38,6,25*,38*
Cc1cc(C)c(S(=O)(=O)NCc2ccc3c(c2)cc(C)n3C)c(C)c1,-1,0,40,-6,-24,58,·,·
CC(=O)c1ccc(OCCCC(=O)Nc2nnc(C3CC3)s2)cc1,8.7*,·,0,-1,-2,7,18*,25*
COc1ccc(C(=O)Nc2cc(C(C)=O)c(C)oc2=O)cc1,-2,5,-3,0,-24,-4,·,·
COC(=O)c1ccc2ccn(CC(=O)NC3CCCCC3)c2c1,16*,1,19,8,-19,6,20*,32*
C=CCN1C(=O)[C@H](CC(=O)NCCCOCCCC)[C@@]2(C(=O)OCC)CCCC=C12,·,·,·,-2,·,·,·,·
CC(C)(C)c1ccc(C(=O)Nc2ccc(Cl)cc2)cc1,8.6*,4,11,-4,-82,4,16*,18*
COc1cccc(-c2noc(-c3ccc4c(c3)OCO4)n2)c1,0,-1,5,0,-159,-10,·,·
COc1ccc2nc(NC(=O)CSc3nc4cccnc4n3C)sc2c1,26*,12,-3,7,-15,-13,29*,42*
Cc1ccc(C(=O)C2=C(O)C(=O)N(CCCN3CCOCC3)C23C(=O)N(C)c2ccccc23)o1 (stereo unspecified),9.1*,8,0,-5,5,1,19*,23*
